Results from ChEMBL document CHEMBL1148736, “N-Acylthiadiazolines, a new class of liver X receptor agonists with selectivity for LXRbeta” (J Med Chem, 2007).
The source made the active and inactive calls. The calls are words filed in the database; no cut-off is given here.

How the values were obtained:
[1] = target: T1, Oxysterols receptor LXR-beta (Homo sapiens) (UniProt P55055); assay: Agonist activity at GAL-linked human LXRbeta expressed in THP1 cells assessed as stimulation of co-activator recruitment by FRET assay relative to GW-3965; type: functional
T1 sequence (whole entry): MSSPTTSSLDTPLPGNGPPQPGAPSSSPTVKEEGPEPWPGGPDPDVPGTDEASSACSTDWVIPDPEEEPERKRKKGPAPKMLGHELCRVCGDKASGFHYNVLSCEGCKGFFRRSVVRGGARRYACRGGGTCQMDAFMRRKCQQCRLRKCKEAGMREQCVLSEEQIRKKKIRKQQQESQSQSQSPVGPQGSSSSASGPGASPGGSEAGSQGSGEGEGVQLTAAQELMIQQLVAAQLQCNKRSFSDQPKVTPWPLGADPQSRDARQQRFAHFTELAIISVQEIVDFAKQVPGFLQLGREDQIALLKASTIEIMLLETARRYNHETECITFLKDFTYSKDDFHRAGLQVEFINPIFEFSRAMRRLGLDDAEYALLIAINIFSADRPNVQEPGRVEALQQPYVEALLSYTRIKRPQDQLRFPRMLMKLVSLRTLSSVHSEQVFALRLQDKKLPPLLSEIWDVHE
Procedure, shortened: (§1)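 Cell-free TR-FRET coactivator recruitment: 20 nM His-tagged hLXRα or hLXRβ, 300 nM biotinylated SRC-1 peptide, Eu-anti-His antibody, APC-streptavidin. 12-point curves from 20 µM; 1 h at 37 °C. Duplicate. %E = maximal coactivator recruitment relative to reference dual agonist in same experiment.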

[2] = target: T2, Oxysterols receptor LXR-alpha (Homo sapiens) (UniProt Q13133); assay: Agonist activity at GAL-linked human LXRalpha expressed in THP1 cells assessed as stimulation of co-activator recruitment by FRET assay relative to GW-3965; type: functional; procedure, shortened: as §1
T2 sequence (whole entry): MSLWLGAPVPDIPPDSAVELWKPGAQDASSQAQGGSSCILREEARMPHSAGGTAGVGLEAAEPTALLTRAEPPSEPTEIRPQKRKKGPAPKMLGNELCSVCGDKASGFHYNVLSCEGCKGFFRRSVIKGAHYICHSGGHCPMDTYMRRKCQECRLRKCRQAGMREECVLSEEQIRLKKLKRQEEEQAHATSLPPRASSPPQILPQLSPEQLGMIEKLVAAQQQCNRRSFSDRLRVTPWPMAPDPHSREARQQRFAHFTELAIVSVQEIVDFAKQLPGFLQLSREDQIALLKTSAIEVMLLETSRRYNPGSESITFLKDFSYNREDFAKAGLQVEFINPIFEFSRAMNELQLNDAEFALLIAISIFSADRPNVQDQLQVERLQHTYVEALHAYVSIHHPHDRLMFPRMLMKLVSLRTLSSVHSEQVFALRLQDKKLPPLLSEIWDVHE

[3] = target: T3, Oxysterols receptor LXR-alpha (Homo sapiens, UniProt Q13133); assay: Agonist activity at GAL-linked human LXRalpha expressed in THP1 cells assessed as stimulation of coactivator recruitment by FRET assay; type: functional; procedure, shortened: as §1
T3 sequence (Q13133 whole entry): T2 sequence (whole entry)

[4] = test system: THP-1; assay: Increase in ABCA1 gene expression in THP1 cells at 1 uM relative to GW-3965; type: functional, Homo sapiens
Procedure, shortened: (§2)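 THP-1 cells differentiated with 40 ng/mL PMA for 1 day, then switched to RPMI with 2% lipoprotein-deficient FBS. Compound added 6 h later at 1 or 10 µM in DMSO, incubated 24 h. ABCA1 mRNA by one-step TaqMan qRT-PCR, triplicate, multiplexed with 36B4; fold induction vs DMSO, expressed relative to reference dual agonist.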

[5] = test system: THP-1; assay: Increase in ABCA1 gene expression in THP1 cells at 10 uM relative to GW-3965; type: functional, Homo sapiens; procedure, shortened: as §2
[6] = target: T4, Oxysterols receptor LXR-beta (Homo sapiens, UniProt P55055); assay: Agonist activity at GAL-linked human LXRbeta expressed in THP1 cells assessed as stimulation of co-activator recruitment by FRET assay; type: functional; procedure, shortened: as §1
T4 sequence (P55055 whole entry): T1 sequence (whole entry)

[7] = test system: Hepatocyte; assay: Induction on FAS gene expression in human primary hepatocytes at 1 uM; type: functional, cell-based
Procedure, shortened: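 Primary human hepatocytes treated with 1 µM compound; FAS mRNA measured by TaqMan-based qRT-PCR.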

[8] = target: T1, Oxysterols receptor LXR-beta (Homo sapiens); assay: Displacement of [3H]T-0901317 from GAL-linked human LXRbeta expressed in THP1 cells at 20 uM by SPA relative to GW-3965; type: cell-based; details: THP-1
Procedure, shortened: (§3)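 Scintillation proximity displacement with His-tagged hLXRα or hLXRβ LBD (200 ng/well) and 30 nM [3H]T0901317. Beads 0.2 mg/well in phosphate buffer with EDTA, NaCl, DTT, CHAPS, 10% glycerol. 12-point curves from 20 µM; shaken 3 h at room temperature. No-competitor wells = 100% binding; nonspecific binding without protein. Efficacy = maximal displacement relative to reference dual agonist.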

[9] = target: T2, Oxysterols receptor LXR-alpha (Homo sapiens); assay: Activity at human LXRalpha by Gal4 transactivation assay relative to GW-3965
Procedure, shortened: (§4)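 GAL4 DBD fused to hLXRα or hLXRβ LBD in pcDNA3, co-transfected into HepG2 with luciferase reporter. Cells in DMEM with 10% lipoprotein-deficient FBS, 7.5 µM lovastatin, 100 µM mevalonic acid. Ligand added 24 h post-transfection as 11-point curves from 10 µM; luciferase read after 16 h. Run in quadruplicate. %E = max fold induction vs max fold induction of reference dual agonist in same experiment.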

[10] = target: T2, Oxysterols receptor LXR-alpha (Homo sapiens); assay: Displacement of [3H]T-0901317 from GAL-linked human LXRalpha expressed in THP1 cells at 20 uM by SPA relative to GW-3965; type: cell-based; details: THP-1; procedure, shortened: as §3
[11] = target: T1, Oxysterols receptor LXR-beta (Homo sapiens); assay: Activity at human LXRbeta by Gal4 transactivation assay relative to GW-3965; procedure, shortened: as §4
[12] = target: T3, Oxysterols receptor LXR-alpha; assay: Activity at human LXRalpha by Gal4 transactivation assay; procedure, shortened: as §4
[13] = test system: Macrophage; assay: Induction of APO-AI-dependent cholesterol efflux in mouse macrophages; type: functional, cell-based
Procedure, shortened: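 Peritoneal macrophages labelled 24 h with [3H]cholesterol (1.0 µCi/mL) plus ACAT inhibitor 58-035 (2 µg/mL), with compound. Then 2–4 h equilibration in label-free medium with compound. Efflux for 4 h into DMEM/0.2% BSA with or without apoAI (15 µg/mL). apoAI-dependent efflux = medium radioactivity as % of total cell plus medium. Triplicate.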

[14] = target: T4, Oxysterols receptor LXR-beta; assay: Activity at human LXRbeta by Gal4 transactivation assay; procedure, shortened: as §4

| SMILES | Activity [1] [%] | Efficacy [2] [%] | EC50 [3] [nM] | Efficacy [1] [%] | EC50 [6] [nM] | Efficacy [8] [%] | Efficacy [9] [%] | Efficacy [10] [%] | Efficacy [11] [%] | EC50 [12] [nM] | EC50 [14] [nM] | Activity [4] [%] | Activity [5] [%] | Activity [7] | Activity [13] |
| --- | --- | --- | --- | --- | --- | --- | --- | --- | --- | --- | --- | --- | --- | --- | --- |
| COc1cccc(C2SC(c3ccc(Cl)cc3)=NN2C(=O)c2ccccc2)c1OC (configuration not stated) | < 15 | < 15 | – | – | – | – | – | – | – | – | – | – | – | – | – |
| COc1cccc(C2SC(c3ccc(F)cc3)=NN2C(=O)c2cc(F)ccc2C)c1OC (configuration not stated) | – | 46 | 2400 | 90 | 140 | – | – | – | – | – | – | 21 | 32 | – | – |
| O=S(=O)(c1ccccc1)N(CC(F)(F)F)c1ccc(C(O)(C(F)(F)F)C(F)(F)F)cc1 | – | – | – | – | – | – | – | – | – | – | – | – | – | Active | – |
| COc1cccc(C2SC(c3ccc(F)cc3)=NN2C(=O)c2cc(F)c(F)c(OC)c2F)c1OC (configuration not stated) | – | 64 | 700 | 100 | 81 | – | – | – | – | – | – | 30 | 59 | – | – |
| COc1cc(F)c(C(=O)N2N=C(c3ccc(F)cc3)SC2c2cccc(OC)c2OC)c(F)c1 (configuration not stated) | – | 47 | 900 | 100 | 170 | – | – | – | – | – | – | 81 | 42 | – | – |
| COc1cccc(C2SC(c3ccc(Cl)cc3)=NN2C(=O)c2ccccc2F)c1OC (configuration not stated) | – | < 15 | – | 48 | 7700 | – | – | – | – | – | – | – | – | – | – |
| O=C(O)Cc1cccc(OCCCN(Cc2cccc(C(F)(F)F)c2Cl)CC(c2ccccc2)c2ccccc2)c1 | – | 100 | 97 | 100 | 27 | 100 | 100 | 100 | 100 | 66 | 4 | 100 | 100 | Active | – |
| COc1cccc(C2SC(c3ccc(Cl)cc3)=NN2C(=O)c2ccc(F)cc2F)c1OC (configuration not stated) | – | 50 | 6700 | 80 | 980 | – | – | – | – | – | – | 23 | 40 | – | – |

More lines, main results first:

| Activity [1] [%] | Efficacy [2] [%] | EC50 [3] [nM] | Efficacy [1] [%] | EC50 [6] [nM] | Efficacy [8] [%] | Efficacy [9] [%] | Efficacy [10] [%] | Efficacy [11] [%] | EC50 [12] [nM] | EC50 [14] [nM] | SMILES | Activity [4] [%] | Activity [5] [%] | Activity [7] | Activity [13] |
| --- | --- | --- | --- | --- | --- | --- | --- | --- | --- | --- | --- | --- | --- | --- | --- |
| – | < 15 | – | 50 | 4000 | – | – | – | – | – | – | COc1ccccc1C1(C)SC(c2ccc(F)cc2)=NN1C(=O)c1c(F)cc(F)cc1F (configuration not stated) | – | – | – | – |
| – | 76 | 1900 | 90 | 150 | – | – | – | – | – | – | O=C(c1c(F)cc(F)cc1F)N1N=C(c2ccc(F)cc2)SC1c1ccccc1OC(F)F (configuration not stated) | 26 | – | – | – |
| < 15 | < 15 | – | – | – | < 15 | < 15 | < 15 | < 15 | – | – | COc1cccc([C@@H]2SC(c3ccc(Cl)cc3)=NN2C(=O)c2c(F)cc(F)cc2F)c1OC | 0 | 0 | – | – |
| – | 43 | 900 | 92 | 160 | – | – | – | – | – | – | COc1cccc(C2SC(c3ccc(F)cc3)=NN2C(=O)c2c(F)cc(Br)cc2F)c1OC (configuration not stated) | – | 42 | – | – |
| – | 64 | 1600 | 94 | 67 | 100 | 41 | 80 | 98 | 346 | 63 | COc1cccc([C@H]2SC(c3ccc(Cl)cc3)=NN2C(=O)c2c(F)cc(F)cc2F)c1OC | 39 | 60 | – | Active |
